# ChEMBL document CHEMBL1147105, “In vitro and in vivo activities of PD 0305970 and PD 0326448, new bacterial gyrase/topoisomerase inhibitors with potent antibacterial activities versus multidrug-resistant gram-positive and fastidious organism groups” (2007)
# Columns and labels:
# Enterococcus faecium = test: Antibacterial activity against VanB-resistant Enterococcus faecium; assay type: functional
# Method in brief: (§1)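 Broth microdilution MIC per CLSI guidelines, incubated at 35°C. Cation-adjusted Mueller-Hinton broth for nonfastidious organisms and staphylococci. Streptococci tested in the same broth with 3% lysed horse blood. Anaerobes tested in supplemented Brucella broth inside an anaerobe chamber (5% CO2, 5% H2, 90% N2), read after 48 h. Strains were mainly recent clinical isolates with confirmed identity.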
# Corynebacterium sp. = test: Antibacterial activity against Corynebacterium sp.; assay type: functional
# Method in brief: (§2)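 Broth microdilution MIC following CLSI guidelines, in cation-adjusted Mueller-Hinton broth containing 3% lysed horse blood, incubated at 35°C. Clinical isolates with identity confirmed. Reported as MIC range, MIC50 and MIC90.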
# Moraxella catarrhalis = test: Antibacterial activity against beta-lactamase positive Moraxella catarrhalis; assay type: functional
# Citrobacter koseri = test: Antibacterial activity against Citrobacter diversus; assay type: functional
# Method in brief: (§3)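 Broth microdilution MIC following CLSI guidelines, in cation-adjusted Mueller-Hinton broth, incubated at 35°C. Recent clinical isolates and reference strains, with identity confirmed by automated and standard microbiological methods. Results reported as MIC range, MIC50 and MIC90.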
# Citrobacter freundii = test: Antibacterial activity against Citrobacter freundii; assay type: functional; method in brief: as §3
# Klebsiella aerogenes = test: Antibacterial activity against Enterobacter aerogenes; assay type: functional; method in brief: as §3
# Enterobacter cloacae = test: Antibacterial activity against Enterobacter cloacae; assay type: functional; method in brief: as §3
# Escherichia coli = test: Antibacterial activity against Escherichia coli; assay type: functional; method in brief: as §3
# Klebsiella oxytoca = test: Antibacterial activity against Klebsiella oxytoca; assay type: functional; method in brief: as §3
# Klebsiella pneumoniae = test: Antibacterial activity against beta-lactamase positive Klebsiella pneumoniae; assay type: functional
# Method in brief: (§4)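 MIC by CLSI broth microdilution for nonfastidious organisms, in cation-adjusted Mueller-Hinton broth incubated at 35°C.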
# Morganella morganii = test: Antibacterial activity against Morganella morganii; assay type: functional; method in brief: as §3
# Proteus vulgaris = test: Antibacterial activity against Proteus vulgaris; assay type: functional; method in brief: as §3
# Salmonella typhimurium = test: Antibacterial activity against Salmonella enterica serovar Typhimurium; assay type: functional, Salmonella enterica subsp. enterica serovar Typhimurium; method in brief: as §3
# Actinomyces sp. = test: Antibacterial activity against Actinomyces sp.; assay type: functional
# [1] = test system: Peptostreptococcus anaerobius; test: Antibacterial activity against Peptostreptococcus anaerobius; assay type: functional
# Method in brief: (§5)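 Anaerobic broth microdilution MIC following CLSI guidelines, in supplemented Brucella broth. Run in an anaerobe chamber under 5% CO2, 5% H2 and 90% N2 at 35°C, and read after 48 h. Reported as MIC range, MIC50 and MIC90.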
# Clostridium perfringens = test: Antibacterial activity against Clostridium perfringens; assay type: functional; method in brief: as §1
# Clostridioides difficile = test: Antibacterial activity against Clostridium difficile; assay type: functional; method in brief: as §5
# [2] = test system: Bacteroides thetaiotaomicron; test: Antibacterial activity against Bacteroides thetaiotaomicron; assay type: functional; method in brief: as §5
# Bacteroides fragilis = test: Antibacterial activity against Bacteroides fragilis; assay type: functional; method in brief: as §5
# Staphylococcus aureus [3] = test: Antibacterial activity against oxacillin-susceptible Staphylococcus aureus; assay type: functional; method in brief: as §4
# Staphylococcus aureus [4] = test: Antibacterial activity against oxacillin-resistant Staphylococcus aureus; assay type: functional; method in brief: as §1
# Staphylococcus aureus [5] = test: Antibacterial activity against oxacillin and levofloxacin-resistant Staphylococcus aureus; assay type: functional; method in brief: as §1
# [6] = test system: Staphylococcus epidermidis; test: Antibacterial activity against oxacillin-susceptible Staphylococcus epidermidis; assay type: functional; method in brief: as §4
# [7] = test system: Staphylococcus epidermidis; test: Antibacterial activity against oxacillin-resistant Staphylococcus epidermidis; assay type: functional; method in brief: as §1
# [8] = test system: Staphylococcus saprophyticus; test: Antibacterial activity against Staphylococcus saprophyticus; assay type: functional; method in brief: as §3
# Alloiococcus otitis = test: Antibacterial activity against Alloiococcus otitidis; assay type: functional
# Method in brief: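 MIC by broth microdilution following CLSI guidelines, in cation-adjusted Mueller-Hinton broth with 3% lysed horse blood. Incubated at 35°C and read after 48 h. Reported as MIC range, MIC50 and MIC90.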
# Streptococcus agalactiae = test: Antibacterial activity against Streptococcus agalactiae; assay type: functional; method in brief: as §2
# Streptococcus equinus = test: Antibacterial activity against Streptococcus bovis; assay type: functional
# Method in brief: (§6)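 Broth microdilution MIC following CLSI guidelines, in cation-adjusted Mueller-Hinton broth with 3% lysed horse blood. Plates incubated at 35°C. Clinical isolates and reference strains, with identity confirmed by standard microbiological methods.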
# Streptococcus pneumoniae [9] = test: Antibacterial activity against penicillin-susceptible Streptococcus pneumoniae; assay type: functional; method in brief: as §1
# Anaerococcus prevotii = test: Antibacterial activity against Peptostreptococcus prevotii; assay type: functional; method in brief: as §5
# Hoylesella oralis = test: Antibacterial activity against Prevotella oralis; assay type: functional; method in brief: as §5
# Streptococcus salivarius = test: Antibacterial activity against Streptococcus salivarius; assay type: functional; method in brief: as §6
# Staphylococcus aureus [10] = test: Antibacterial efficacy against ciprofloxacin and methicillin-resistant Staphylococcus aureus SA2017 infected orally dosed CD1 mouse model; assay type: functional
# Method in brief: (§7)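 Sepsis model in female CD1 mice (6–8 weeks, 18–22 g). Lethal i.p. challenge (0.5 ml) at ≥100 median lethal doses. Streptococci were given in Todd-Hewitt broth; other organisms were given with 20% hog gastric mucin. A single oral gavage dose (0.5 ml, in 0.5% methylcellulose) was given at the time of challenge. The PD50 (mg/kg) was calculated by probit analysis.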
# Staphylococcus aureus [11] = test: Antibacterial efficacy against methicillin-susceptible Staphylococcus aureus UC76 infected orally dosed CD1 mouse model; assay type: functional; conditions: UC76, po; method in brief: as §7
# Staphylococcus aureus [12] = test: Antibacterial efficacy against methicillin-resistant Staphylococcus aureus SA1417 infected orally dosed CD1 mouse model; assay type: functional; method in brief: as §7
# Streptococcus pneumoniae [13] = test: Antibacterial efficacy against Streptococcus pneumoniae SVI infected orally dosed CD1 mouse model; assay type: functional; conditions: po; method in brief: as §7
# Streptococcus pyogenes = test: Antibacterial efficacy against Streptococcus pyogenes C203 infected orally dosed CD1 mouse model; assay type: functional; conditions: C203, po; method in brief: as §7
# Streptococcus pneumoniae [14] = test: Antibacterial activity against Streptococcus pneumoniae SVI infected once daily orally dosed CD1 mouse; assay type: functional; conditions: po
# Method in brief: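 Pneumonia model in CD1 mice (n = 8), anaesthetised with ketamine i.p. Intranasal instillation of 50 μl of broth culture (10^8–10^9 CFU/ml, OD600 0.70), confirmed by plate counts. Oral therapy began 24 h post-challenge. Dosing was either once daily for 1 day or twice daily for 3 days. The result was given as the PD50 (mg/kg).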
# [15] = test system: Parabacteroides distasonis; test: Antimicrobial activity against Bacteroides distasonis; assay type: functional
# Method in brief: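 Anaerobic broth microdilution MIC following CLSI guidelines, in supplemented Brucella broth. Incubated at 35°C in a chamber under 5% CO2, 5% H2 and 90% N2. Read after 48 h.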
smiles,measurement,setting,value
Cc1c(N2CC[C@@H]([C@H](C)N)C2)c(F)cc2c(=O)n(N)c(=O)n(C3CC3)c12,MIC,Enterococcus faecium,0.5 mg/L
same,MIC50,Corynebacterium sp.,0.25 mg/L
same,MIC90,Corynebacterium sp.,0.25 mg/L
same,MIC50,Moraxella catarrhalis,0.25 mg/L
same,MIC90,Moraxella catarrhalis,0.5 mg/L
same,MIC50,Citrobacter koseri,1 mg/L
same,MIC90,Citrobacter koseri,4 mg/L
same,MIC50,Citrobacter freundii,4 mg/L
same,MIC90,Citrobacter freundii,16 mg/L
same,MIC50,Klebsiella aerogenes,4 mg/L
same,MIC90,Klebsiella aerogenes,8 mg/L
same,MIC50,Enterobacter cloacae,1 mg/L
same,MIC90,Enterobacter cloacae,4 mg/L
same,MIC50,Escherichia coli,1 mg/L
same,MIC90,Escherichia coli,2 mg/L
same,MIC50,Klebsiella oxytoca,1 mg/L
same,MIC90,Klebsiella oxytoca,2 mg/L
same,MIC50,Klebsiella pneumoniae,2 mg/L
same,MIC90,Klebsiella pneumoniae,8 mg/L
same,MIC50,Morganella morganii,2 mg/L
same,MIC90,Morganella morganii,8 mg/L
same,MIC,Proteus vulgaris,1 mg/L
same,MIC50,Salmonella typhimurium,0.5 mg/L
same,MIC90,Salmonella typhimurium,1 mg/L
same,MIC,Actinomyces sp.,0.5 mg/L
same,MIC,[1],0.03 mg/L
same,MIC50,Clostridium perfringens,0.5 mg/L
same,MIC90,Clostridium perfringens,2 mg/L
same,MIC50,Clostridioides difficile,0.5 mg/L
same,MIC90,Clostridioides difficile,2 mg/L
same,MIC50,[2],4 mg/L
same,MIC90,[2],16 mg/L
same,MIC50,Bacteroides fragilis,2 mg/L
same,MIC90,Bacteroides fragilis,4 mg/L
same,MIC50,Staphylococcus aureus [3],0.125 mg/L
same,MIC90,Staphylococcus aureus [3],0.125 mg/L
same,MIC50,Staphylococcus aureus [4],0.125 mg/L
same,MIC90,Staphylococcus aureus [4],0.25 mg/L
same,MIC50,Staphylococcus aureus [5],0.25 mg/L
same,MIC90,Staphylococcus aureus [5],0.5 mg/L
same,MIC,[6],0.06 mg/L
same,MIC50,[7],0.125 mg/L
same,MIC90,[7],0.125 mg/L
same,MIC50,[8],0.06 mg/L
same,MIC90,[8],0.125 mg/L
same,MIC50,Alloiococcus otitis,0.004 mg/L
same,MIC90,Alloiococcus otitis,0.008 mg/L
same,MIC50,Streptococcus agalactiae,0.03 mg/L
same,MIC90,Streptococcus agalactiae,0.03 mg/L
same,MIC50,Streptococcus equinus,0.03 mg/L
same,MIC90,Streptococcus equinus,0.03 mg/L
same,MIC50,Streptococcus pneumoniae [9],0.03 mg/L
same,MIC90,Streptococcus pneumoniae [9],0.03 mg/L
same,MIC,Anaerococcus prevotii,0.03 mg/L
same,MIC50,Hoylesella oralis,0.25 mg/L
same,MIC90,Hoylesella oralis,1 mg/L
same,MIC50,Streptococcus salivarius,0.03 mg/L
same,MIC90,Streptococcus salivarius,0.03 mg/L
same,MIC,Staphylococcus aureus [10],0.25 mg/L
same,ED50,Staphylococcus aureus [10]; read-out: PD50,23 mg/kg
same,MIC,Staphylococcus aureus [11],0.06 mg/L
same,ED50,Staphylococcus aureus [11]; read-out: PD50,1.9 mg/kg
same,MIC,Staphylococcus aureus [12],0.25 mg/L
same,ED50,Staphylococcus aureus [12]; read-out: PD50,2.5 mg/kg
same,MIC,Streptococcus pneumoniae [13],0.015 mg/L
same,ED50,Streptococcus pneumoniae [13]; read-out: PD50,2.7 mg/kg
same,MIC,Streptococcus pyogenes,0.015 mg/L
same,ED50,Streptococcus pyogenes; read-out: PD50,0.7 mg/kg
same,MIC,Streptococcus pneumoniae [14],0.008 mg/L
same,ED50,Streptococcus pneumoniae [14]; read-out: PD50,3.2 mg/kg
same,MIC50,[15],4 mg/L
same,MIC90,[15],16 mg/L
